Measured values from ChEMBL document CHEMBL1221356, “Synthesis and evaluation of antimigratory and antiproliferative activities of lipid-linked [13]-macro-dilactones” (Bioorg Med Chem Lett, 2010).
≈ marks a conversion by molar mass, not a printed value. Calls of active or inactive are those of the source. The calls are words filed in the database; no cut-off is given here.

Tests used:
MDCK = assay: Antimigratory activity against MDCK cells assessed as mean rate of migration by wound closure assay; assay type: functional, cell-based; settings: Canis lupus familiaris
In short: (§1)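 Screening scratch-wound assay on confluent monolayers in 24-well plates. Medium changed to fresh medium with 100 µM compound or 1% DMSO; wounds of 0.5–1.0 mm2 scraped with a micropipet tip 30 min later. Scored closed/open by inverted microscopy every 12 h for 72 h; antimigratory if wound remained open after DMSO controls closed. Trypan blue exclusion at end. Culture at 37 °C, 5% CO2.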

BT-20 [1] = assay: Antiproliferative activity against human BT20 cells assessed as after 48 hrs by […]; assay type: functional, cell-based; settings: BT-20, 48 h
In short: (§2)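 BT-20 cells, 5,000/well, grown 24 h at 37 °C, 5% CO2 before treatment with a range of concentrations or 1% DMSO for 48 h. Cell number by WST-8 tetrazolium absorbance at 450 nm after 3 h, versus an initial plate read at time of dosing. Four wells per experiment, three independent experiments. IC50 fitted from 48 h mean cell numbers. MIC is significant reduction versus control (t-test).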

BT-20 [2] = assay: Antiproliferative activity against human BT20 cells assessed as reduction in cell number after 48 hrs by […] assay; assay type: functional; settings: for MIC: Homo sapiens, 48 h; in short: as §2
[3] = Therapeutic index, ratio of MLC for humanBT20 cells to MIC for BT20 cells; assay type: cell-based, BT-20; settings: human, read-out: TI
T47D = assay: Antimigratory activity against human T47D cells assessed as mean rate of migration by wound closure assay; assay type: functional, cell-based; in short: as §1
MDA-MB-435 = assay: Antimigratory activity against human MDA-MB-435 cells assessed as mean rate of migration by wound closure assay; assay type: functional, cell-based; in short: as §1
BT-20 [4] = assay: Activity against human BT20 cells by trypan blue exclusion assay
BT-20 [5] = assay: Antimigratory activity against human BT20 cells assessed as mean rate of migration after 48 hrs by wound closure assay; assay type: functional
In short: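 Kinetic wound-closure assay in confluent BT-20 monolayers grown in MEM with 10% FBS, wounded 30 min after addition of a range of concentrations or DMSO. Wound area measured from digital images at 3–72 h post-wounding.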

Row | SMILES | IC50 (BT-20 [1]) | MIC (BT-20 [2]) | MIC (BT-20 [5]) | Activity (MDCK) | MLC (BT-20 [2]) | selectivity ratio [3] | Activity (T47D) | Activity (MDA-MB-435) | MLC (BT-20 [4])
1 | CCCCCCCCO[C@H]1O[C@@H]2COC(c3ccccc3)O[C@H]2[C@H](O)[C@H]1O (stereo partly specified) | 47.1 µM | 10 µM (≈ 3.8 µg/mL) |  | Active | 75 µM (≈ 28.5 µg/mL) | 7.5 | inactive | Active | 
2 | CCCCCCCCO[C@H]1O[C@@H]2COC(=O)CCCCCCC(=O)O[C@H]2[C@H](O)[C@H]1O | 38.1 µM | 10 µM (≈ 4.31 µg/mL) | 50 µM (≈ 21.5 µg/mL) | Active | 50 µM (≈ 21.5 µg/mL) | 5 | inactive | Active | 75 µM (≈ 32.3 µg/mL)
3 | CCCCCCCCO[C@H]1O[C@@H]2COC(=O)CC[C@H]3O[C@@H]3CCC(=O)O[C@H]2[C@H](O)[C@H]1O | 107 µM | 50 µM (≈ 22.2 µg/mL) | 50 µM (≈ 22.2 µg/mL) | Active | >300 µM | > 6 | inactive | Active | 125 µM (≈ 55.6 µg/mL)
4 | CCCCCCCCO[C@H]1O[C@@H]2COC(=O)CC/C=C/CCC(=O)O[C@H]2[C@H](OC)[C@H]1OC | 91.4 µM | 50 µM (≈ 22.8 µg/mL) | 75 µM (≈ 34.2 µg/mL) | Active | 300 µM (≈ 137 µg/mL) | 6 | inactive | Active | 125 µM (≈ 57.1 µg/mL)
5 | CCCCCCCCO[C@@H]1O[C@@H]2COC(c3ccccc3)O[C@H]2[C@H](O)[C@H]1O (stereo partly specified) | 72.1 µM | 50 µM (≈ 19 µg/mL) |  | Active | 300 µM (≈ 114 µg/mL) | 6 | inactive | Active | 

More lines, main results first:

Row | IC50 (BT-20 [1]) | MIC (BT-20 [2]) | MIC (BT-20 [5]) | SMILES | Activity (MDCK) | MLC (BT-20 [2]) | selectivity ratio [3] | Activity (T47D) | Activity (MDA-MB-435) | MLC (BT-20 [4])
6 | 85.1 µM | 10 µM (≈ 6.09 µg/mL) |  | CCCCCCCCO[C@H]1O[C@@H]2COC(=O)CC/C=C/CCC(=O)O[C@H]2[C@H](OCc2ccccc2)[C@H]1OCc1ccccc1 | Active | 300 µM (≈ 183 µg/mL) | 30 | inactive | Active | 
7 | 52.9 µM | 25 µM (≈ 11.8 µg/mL) |  | CCCCCCCCO[C@H]1O[C@H](CO)[C@@H](O)[C@H](OCc2ccccc2)[C@H]1OCc1ccccc1 |  | 75 µM (≈ 35.4 µg/mL) | 3 |  |  | 
8 | 61.1 µM | 25 µM (≈ 11.8 µg/mL) |  | CCCCCCCCO[C@@H]1O[C@H](CO)[C@@H](O)[C@H](OCc2ccccc2)[C@H]1OCc1ccccc1 |  | 100 µM (≈ 47.3 µg/mL) | 4 |  |  | 
